Screen size: about 360,000 compounds; about 3,600 (1%) were called active. Only a selection was taken, and actives are over-represented in it overall. Values without a mark were called inactive.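 The calls were made as follows: active = activation above the mean activation of all test compounds in the run plus 3 SD (cut at about 38% in these data); inactive = the rest.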
Each compound was assayed against Trace amine-associated receptor 1 (Homo sapiens) (UniProt Q96RJ0) (assay: activators of TAAR1 calcium mobilization – Fluo-8 calcium fluorescence, CHO RD-HGA16 cells, primary screen (AID 624467)). Details: CHO RD-HGA16 TAAR1, Fluo-8 calcium fluorescence; at 3 µM; active compounds read high; vehicle wells 0%, saturating PEA agonist 100%.
Trace amine-associated receptor 1 (Homo sapiens), sequence (Q96RJ0 whole entry, looked up): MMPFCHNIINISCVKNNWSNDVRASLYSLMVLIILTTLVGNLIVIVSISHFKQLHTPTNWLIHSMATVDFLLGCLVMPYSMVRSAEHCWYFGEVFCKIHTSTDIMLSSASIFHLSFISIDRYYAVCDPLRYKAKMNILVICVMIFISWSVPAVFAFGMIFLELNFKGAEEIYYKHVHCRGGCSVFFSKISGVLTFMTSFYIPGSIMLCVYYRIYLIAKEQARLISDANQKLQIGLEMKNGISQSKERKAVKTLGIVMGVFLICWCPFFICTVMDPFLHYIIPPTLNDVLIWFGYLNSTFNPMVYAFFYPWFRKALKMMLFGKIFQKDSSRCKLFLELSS
Summary of the method: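 System: CHO RD-HGA16 cells carrying human TAAR1 plus Gα16; Incubation: 17-24 h seeding, 75 min 37 °C dye, 30 min RT; Measured by: Fluo-8 fluorescence, 5 s baseline then 140 s kinetic read; Control set: DMSO and PEA EC100; Replication: single well for each compound.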
CCCCCCCCN1C(=O)[C@@H](CC(=O)NCc2ccc(C)o2)C[C@@]2(C(=O)OC)C1=C[C@H](C(C)(C)C)O[C@@H]2C gave an activation of -1.18%.
O=C(CC1NCCc2ccccc21)Nc1cccc(Cl)c1 (stereo unspecified) gave an activation of 9.23%.
Cc1cc(N2CCN(C(=O)OC(C)(C)C)C[C@H]2C)ccc1N1CCN(Cc2ccccc2)[C@H](C)C1 gave an activation of 0.58%.
COc1ccc(C2/C=C\CN(CC(C)C)CC(=O)N2Cc2ccc(F)cc2)cc1 (stereo unspecified) was tested, and the activation was -1.75%.
Compound COc1ccccc1N1CCN(C(=O)c2cc(=O)c3cc(C)cc(C)c3o2)CC1 has an activation of 0.2%.
COc1ccc(Cl)cc1C(=O)NNC(=O)c1nc2nc(C)cc(C)n2n1 gave an activation of -0.4%.
In the case of O=C(Nc1cccc(-c2cccc(Cl)c2)c1)C1CCN(C2CCC2)CC1, the activation is reported as 45.3% (active).
With NC(=O)c1ncn([C@@H]2O[C@H](C(=O)O)[C@@H](O)[C@H]2O)n1 the activation was 1.97%.
In the case of CC[C@H](NC(=O)[C@H](Cc1ccccc1)NC(=O)[C@H]1O[C@@H](n2cnc3c(=O)[nH]c(N)nc32)[C@H](O)[C@@H]1O)c1ccccc1, the activation is reported as 12.6%.
O=C(O)C1C2C=CC(O2)C1C(=O)Nc1ccccn1 (stereo unspecified) was tested, and the activation was 2.36%.
In the case of COC(=O)C1=C(C)N(Cc2ccc(F)cc2)C(=S)NC1c1cccc(Cl)c1 (stereo unspecified), the activation is reported as -0.89%.
For Fc1ccccc1CNC(=S)Nc1ccc(Cl)cc1, the activation was 5.04%.
With O=C(NNC(=O)c1cc(-c2ccccc2Cl)nc2ccccc12)c1csc(N2CCOCC2)n1 the activation was 2.63%.
For Nc1nnn(CC(=O)N/N=C/c2ccccc2)n1, the activation was 43.3% (active).
Compound Cc1cccc(N2CCN(C(=O)c3cnn4c(C(F)F)cc(-c5ccccc5)nc34)CC2)c1C has an activation of -0.23%.
Cc1ccc(N2C(=O)C(NC(=O)c3c(F)cccc3F)(C(F)(F)F)C3=C2CC(C)(C)CC3=O)cc1 (stereo unspecified) gave an activation of 0.87%.
COc1ccc(C(=O)NC(=S)NNC(=O)CCc2ccccc2)cc1 was tested, and the activation was 108% (active).
For COc1ccc(C(=O)CN2C(=O)NC(C)(c3ccc(C)cc3)C2=O)cc1OC (stereo unspecified), the activation was 59.9% (active).
CC(C)c1ccc(NC(=O)Cn2ncc3ccccc32)cc1 showed an activation of 1.09%.
For Cc1cc(C)c([N+](=O)[O-])cc1-c1ccc(/C=N/NC(=O)c2nonc2N)o1, the activation was 41% (active).
With C=CCN1CN(S(=O)(=O)c2ccc(OC)cc2)c2nc3ccccc3nc21 the activation was 2.16%.
With CC(C)[C@H]1COCCS(=O)(=O)N1Cc1ccccc1-c1cccc2c1sc1ccccc12 the activation was 1.46%.
Compound COc1ccc(C(C(=O)Nc2c(C)cccc2C)N2CCN(c3ccc(C)cc3)CC2)cc1 (stereo unspecified) has an activation of 5.99%.
COc1ccc(C(C(O)C(=O)c2c[nH]c3ccccc23)N2CCN(c3ccccc3)CC2)cc1 (stereo unspecified) was tested, and the activation was 39.9% (active).
COc1ccc(C(CC(=O)N2CCN(c3ccccc3)CC2)c2c(O)cc(OC)cc2OC)cc1 (stereo unspecified) showed an activation of 2.38%.
Cc1nc2ccccc2c(C)c1C(=O)c1ccc(F)cc1 was tested, and the activation was 12.1%.
O=S(=O)(NCCc1ccccn1)c1cc(Cl)cc(Cl)c1O showed an activation of 3.97%.
In the case of NS(=O)(=O)c1ccc(NC(=S)Nc2ccc(Br)c(Cl)c2)cc1, the activation is reported as 42.6% (active).
For O=C(N[C@H](C(=O)N1CCC[C@H]1C(=O)NCCc1ccccc1Cl)c1ccccc1)c1ccccc1, the activation was 57.5% (active).
In the case of CC(C)CC(=O)NC(=S)NNC(=O)c1cccc([N+](=O)[O-])c1, the activation is reported as 20.7%.
For COc1cccc(CN(C)C(=O)CC[C@H]2O[C@@H](n3cnc4c(NC(=O)c5ccccc5)ncnc43)[C@H](O)[C@@H]2O)c1, the activation was 0.18%.
For NC(c1ccccc1)c1csc(NC(=O)Nc2cccc(C(F)(F)F)c2)n1 (stereo unspecified), the activation was 57% (active).
Compound Cc1ccc(NC(=O)CC2C(=O)N(Cc3ccccc3)C(=S)N2NC(=O)c2cccc(F)c2)c(C)c1 (stereo unspecified) has an activation of 9.32%.
Compound Cn1ccsc1=NC(=O)c1cc(S(=O)(=O)N2CCOCC2)ccc1Cl has an activation of 4.63%.
Nc1[nH]c(C(=O)c2ccccc2)c(-c2ccc(Cl)cc2Cl)c1C(=O)c1ccccc1 was tested, and the activation was 1.29%.
COC1=CCC2([N+](=O)[O-])CN(CC(=O)O)CC1([N+](=O)[O-])C2 (stereo unspecified) gave an activation of 1.51%.
In the case of CCc1ccc(-c2nn(-c3ccccc3)cc2CSC(=N)N)cc1, the activation is reported as 99.3% (active).
In the case of CC1CN(S(=O)(=O)c2cccc(C(F)(F)F)c2)CN1C(=O)N1CCOCC1 (stereo unspecified), the activation is reported as -1.03%.
Work on CCOc1cc(C(=O)N2CCc3cc(OC)c(OC)cc3C2)ccc1OC(F)F yielded an activation of 3.06%.
Compound NC(Cc1ccc(F)cc1)c1csc(Nc2nncc3ccccc23)n1 (stereo unspecified) has an activation of 35.4%.
In the case of CCOc1ccc(Cl)cc1-c1cc(C(=O)NCc2cccs2)[nH]n1, the activation is reported as 0.34%.
Compound CC1(C(=O)OCC(=O)Nc2ncc(Cl)cc2Cl)CC1(Cl)Cl (stereo unspecified) has an activation of -0.29%.
Work on COc1ccccc1C(c1nnnn1C(C)(C)C)N1CCN(Cc2ccccc2)CC1 (stereo unspecified) yielded an activation of 7.42%.
Compound COCc1[nH]nc2c1C(c1ccccc1)N(c1ccccc1)C2=O (stereo unspecified) has an activation of 0.37%.
O=C(O)C1C2C=CC(O2)C1C(=O)NCCc1cccc(Cl)c1 (stereo unspecified) was tested, and the activation was 76.8% (active).
Work on CC(C)Oc1ccc(/C=N/NC(=O)c2nnn(-c3nonc3N)c2CN(C)C2CCCCC2)cc1 yielded an activation of 19.2%.
Work on CCCCSc1nc2c(c(=O)n1CC)SC(C)C2 (stereo unspecified) yielded an activation of 10%.
Cc1ccc(CNC(=O)Nc2nnc([C@H]3C[C@H](O)[C@@H](CO)O3)s2)cc1 was tested, and the activation was 0.94%.
In the case of Cc1nnc(NC(=O)Nc2ccc(Cl)c(Cl)c2)s1, the activation is reported as 42% (active).
Work on C=CCNC(=O)/C=C/c1ccc(C(C)C)cc1 yielded an activation of -2.85%.
Work on CCN(C(=O)c1ccc(Br)cc1)c1ccccc1 yielded an activation of 0.89%.
With COc1cc(/C=C2\SC(=O)NC2=O)ccc1OCc1ccc(Cl)nc1 the activation was 0.37%.
N=C1C(c2nc3ccccc3[nH]2)=C(O)CN1NC(=O)c1c[nH]c2ccccc12 was tested, and the activation was 41.7% (active).
For CC1CCCCN1C(=S)NCc1ccccc1 (stereo unspecified), the activation was 5.09%.
CSc1ccc(CCNC(=O)C2CCN(c3nnc(-n4cccc4)s3)CC2)cc1 gave an activation of -0.88%.
CC(Oc1ccc(Cl)cc1)C(=O)OCC(=O)Nc1ncc(Cl)cc1Cl (stereo unspecified) was tested, and the activation was 74.1% (active).
COc1cccc(CNC(=O)[C@H]2CCCN2C(=O)[C@H]2CCCN2C(=O)C2CCCCC2)c1 gave an activation of 2.02%.
O=[N+]([O-])c1cccc(S(=O)(=O)NCc2ccccn2)c1 showed an activation of 2.02%.
For O=C1CCCC(O)=C1C=NCCc1ccccc1, the activation was 60.6% (active).
Compound CN1C(=O)CN2CCc3ccccc3C2c2cc(Cl)ccc21 (stereo unspecified) has an activation of 3.95%.
For CN(C)C(CNC(=O)c1cccc(S(=O)(=O)Nc2ccc(Br)cc2)c1)c1ccco1 (stereo unspecified), the activation was 16.7%.
For O=C(/C=C/c1ccco1)NC(=S)N1CCCCC1, the activation was 1.82%.
C#CCOc1ccc(/C=C2/C(=O)NN(c3ccccc3)C2=O)cc1OC was tested, and the activation was 52.3% (active).
COc1ccc(CCNC(=O)COC(=O)Cc2ccccc2F)cc1 showed an activation of 2.06%.
In the case of CCOc1ccc(Cn2c(SCCCCC#N)nc3c2c(=O)n(C)c(=O)n3C)cc1OCC, the activation is reported as 17.1%.
With OC(c1ccccc1)(c1ccccc1)C1CCN(CCCOc2ccc(-c3ccsc3)cc2)CC1 the activation was 35.3%.
For O=C(Nc1ccc(S(=O)(=O)Nc2ncccn2)cc1)C12CC3CC(CC(C3)C1)C2, the activation was 0.17%.
O=C(NCc1ccc(F)cc1)C1CCC(CNc2c(N3CCOCC3)c(=O)c2=O)CC1 (stereo unspecified) gave an activation of 0.31%.
COC(=O)Cc1nnn2c1[C@H](C)[C@@H](OC)c1cc(Br)ccc1-2 showed an activation of 0.26%.
Compound CC1CCc2sc(C(=O)N/N=C/C3CCCCC3)cc2C1 (stereo unspecified) has an activation of 5.23%.
Cc1ccccc1-c1nc(CS(=O)(=O)CC(=O)NC(C)c2ccccc2)c(C)o1 (stereo unspecified) was tested, and the activation was -0.93%.
COc1ccc(NC(=O)C2C3CCC(O3)C2C(=O)O)cc1OC (stereo unspecified) showed an activation of 2.71%.
Compound Cn1c(=O)c2c(ncn2CCc2ccccc2)n(C)c1=O has an activation of 2.07%.
For O=C(COC(=O)CCc1c[nH]c2ccccc12)Nc1cccc(Cl)c1, the activation was 3.56%.
CC(=O)c1c(C)[nH]c(C(=O)OCC(=O)Nc2c(C)cccc2C)c1C showed an activation of 18.7%.
In the case of Cc1c(CNCCc2ccccc2)c(C(=O)O)c(C)n1-c1ccccc1, the activation is reported as 78.1% (active).
Work on O=C(Cn1cncn1)N/N=C/c1c2ccccc2cc2ccccc12 yielded an activation of 6.44%.
COCCNC(=S)N(C)[C@H]1C[C@H]2c3[nH]c4ccccc4c3CCN2C[C@H]1[C@H](C)O showed an activation of 3.21%.
In the case of CCOC(=O)c1cc(-c2ccc(Cl)s2)nc2c1c(C)nn2C, the activation is reported as 12.8%.
Compound CC(C)(C)Oc1ncc(Br)c(OC(C)(C)C)n1 has an activation of 1.63%.
Compound Cc1ccccc1N/C(SCc1ccc(Cl)cc1)=C(/C#N)C(N)=O has an activation of 6.27%.
In the case of C=CCOc1ccc(C(=O)Nc2ccccc2C(=O)N2CCCC2)cc1, the activation is reported as -0.26%.
Compound Cc1ccccc1NC(=O)Cc1nc(COC(=O)c2ccc(C(F)(F)F)cc2)cs1 has an activation of 6.08%.
In the case of O=C(Cn1nc(C(=O)O)c2ccccc2c1=O)Nc1ccc(F)cc1, the activation is reported as 6.51%.
Cc1nc(-c2ccc(Cl)cc2)sc1C1(C)CC(c2ccccc2F)=NO1 (stereo unspecified) was tested, and the activation was -1.12%.
For O=S1(=O)c2ccc(Br)cc2-n2nncc2CN1Cc1cccc(Cl)c1, the activation was 1.66%.

Source: PubChem BioAssay AID624467 (The Scripps Research Institute Molecular Screening Center, 2012)
